Furin inh – blocks human furin protease activity; P09958; purified furin, fluorogenic substrate cleavage; inhibition, % at 20 µM or 30 µM; 220,000 tested, 0.061% active; in the data active means inhibition above about 25%
NR2E3 ag-1 – human photoreceptor-specific nuclear receptor agonism. Q9Y5X4. CHO-S Gal4-NCOR/VP16-NR2E3 two-hybrid, luciferase. inhibition of corepressor binding, % at 3.98 µM. 360,000 tested, 0.35% active. AID 602229;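 active means inhibition above the mean of all tested compounds plus 3 SD, cut at about 70% in these data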;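 further: 0% = DMSO with NR2E3 transfected cells and 100% = cells lacking NR2E3 construct; higher means lower luciferase signal from less NR2E3 corepressor binding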
Target sequence (Q9Y5X4 whole entry, looked up, the tested form may be a part): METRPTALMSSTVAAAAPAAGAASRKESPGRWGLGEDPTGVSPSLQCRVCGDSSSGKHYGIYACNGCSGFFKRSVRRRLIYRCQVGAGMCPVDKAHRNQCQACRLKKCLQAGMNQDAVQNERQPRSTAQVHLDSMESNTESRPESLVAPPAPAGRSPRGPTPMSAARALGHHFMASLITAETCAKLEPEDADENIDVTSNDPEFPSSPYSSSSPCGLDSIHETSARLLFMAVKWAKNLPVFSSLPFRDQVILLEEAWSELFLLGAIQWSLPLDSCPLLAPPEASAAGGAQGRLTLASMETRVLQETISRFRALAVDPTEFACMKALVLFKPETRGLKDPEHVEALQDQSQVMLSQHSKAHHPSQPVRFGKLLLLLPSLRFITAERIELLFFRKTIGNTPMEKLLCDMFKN
EP2 mod – EP2 receptor (human) modulation; EP2-expressing cells, cAMP HTRF FRET, PGE2 co-stimulation; induction, % at 25 µM; 260,000 tested, 0.83% active;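 active means compounds whose cAMP rise, as percent of the full-agonist control response, exceeds 60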;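 further: rat C6 glioma line stably carrying human EP2 under a CMV promoter; the protocol text gives 20 µM as final concentration; 100% = response of wells given 1 µM PGE2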
Target sequence (P43116 whole entry, looked up): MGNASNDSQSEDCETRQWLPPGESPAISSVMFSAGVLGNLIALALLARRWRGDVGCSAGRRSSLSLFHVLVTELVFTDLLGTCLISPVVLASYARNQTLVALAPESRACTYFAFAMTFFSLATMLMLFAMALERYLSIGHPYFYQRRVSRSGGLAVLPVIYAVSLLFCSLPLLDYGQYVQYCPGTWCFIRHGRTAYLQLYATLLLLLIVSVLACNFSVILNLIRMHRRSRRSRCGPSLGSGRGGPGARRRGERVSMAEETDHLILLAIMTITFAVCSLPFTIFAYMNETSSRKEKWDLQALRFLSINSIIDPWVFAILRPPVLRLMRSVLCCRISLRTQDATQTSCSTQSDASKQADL
PGE2 EP2 inh – EP2 receptor (human) inhibition. P43116. C6 glioma cells expressing human EP2, cAMP TR-FRET; cells stimulated with saturating PGE2. inhibition, % at 25 µM. 260,000 tested, 0.52% active;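 active means percent inhibition above 40 after rounding to a whole number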;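 further: rat C6 glioma host cells with rolipram phosphodiesterase inhibitor present; the protocol text gives 20 µM as final concentration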
JMJD2C inh – inhibitors of human GASC-1 (JMJD2C) demethylase; AID 2099; inhibition, % at 2.35 µM; Q9H3R0; GST-JMJD2C(1-420) H3K9me3 demethylation, DELFIA europium; 330,000 tested, 0.069% active;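 active means more than half of a compound's replicate wells show inhibition beyond 50%, single wells judged on their own value; inconclusive means some, but no more than half, of replicates pass 50% inhibition; inactive means no replicate passes 50% inhibition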;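 further: signal counts dimethyl H3K9 product captured on neutravidin plate; 0% = median of DMSO wells and 100% = 0.3 times that DMSO median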
NR2E3 ag-2 – NR2E3 (human) agonism | GST-NR2E3/biotin-RetCOR TR-FRET, 1536-well | inhibition of corepressor binding, % at 4.78 µM | 320,000 tested, 0.12% active | Q9Y5X4;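 active means percent inhibition above the cutoff of mean plus 3 SD of all tested compounds, set per screening campaign, cut at about 20% in these data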;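 further: 0% = DMSO wells and 100% = biotin wells as full block of FRET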
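Material: NR2E3–RetCOR corepressor complex | Quantity: 1.35 nM GST-tagged NR2E3 final | Schedule: 5 h at 4 °C | Replication: Singlicate compound wells | Reagent: RetCOR corepressor, biotinylated, 7 nM | Controls: Biotin wells as high control, 0.6% DMSO wells as low control | Signal: TR-FRET, Eu(K)-anti-GST donor, streptavidin-D2 acceptor, ex 340, em 617/671 nm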
* marks the source's active call; other numbers are inactive results; i = inactive; u = inconclusive; x = no result shown; ! = repeats disagree. Rows were chosen to be rich in hits. Some 1.3% of all compounds tested hit in one or more screens of this group.

SMILES | Furin inh | NR2E3 ag-1 | EP2 mod | PGE2 EP2 inh | JMJD2C inh | NR2E3 ag-2
Cc1ccc2cc(C)c(SCC(=O)N3CCCC(C)C3)nc2c1 (stereo unspecified) | x | x | 62.0* | 9.4 | x | x
COc1ccc(NC(=S)Nc2ccccc2OC)c(OC)c1 | -31.4 | -9.7 | -19.2 | 5.6 | -48.5 | 1.4
CC1C(=O)N(Cc2ccc([N+](=O)[O-])cc2)c2ccccc2N1C(=O)C1CC1 (stereo unspecified) | -10.3 | x | 16.3 | 5.5 | 60.3* | 2.3
Cc1cc(C)c(C#N)c(Oc2ccccc2)n1 | -13.9 | -2.6 | 23.6 | 13.5 | 7.2 | -0.1
Cc1ccc(S(=O)(=O)c2c(C)nn(-c3ccccc3)c2OC(=O)c2ccc(Br)o2)cc1 | -15.1 | 4.7 | 10.1 | 10.9 | 4.2 | -3.0
Cc1c(N2CCCC2)cc2c(c1NC(=O)c1ccccc1Cl)C(C)(C)CC2(C)C | 2.7 | 4.3 | 15.1 | 46.8*! | 4.3 | 0.0
CC(=O)Nc1ccc(C(=O)Nc2cccc(S(=O)(=O)N(C)c3ccccc3)c2)cc1 | x | 2.8 | x | x | x | 3.0
C=CCn1c(Cc2ccccc2)n[nH]c1=S | -24.7 | 14.4 | 9.1 | 13.2 | -25.6 | 2.6
O=C(O)C1C2C=CC(O2)C1C(=O)Nc1ccc2c(c1)OCCO2 (stereo unspecified) | -14.7 | x | 13.5 | 7.6 | 9.6 | 3.3
COC(=O)c1cc([N+](=O)[O-])c(-n2ccnc2)c([N+](=O)[O-])c1 | -7.6 | -10.3 | 62.7* | 5.3 | -5.1 | -1.3
O=C(Nc1cccc(Cl)c1N1CCCCC1)c1cccnc1 | x | x | 58.0 | 7.3 | x | x
CC(C)[C@@H](Cn1nc(-c2cccs2)ccc1=O)NC(=O)CCn1cnnn1 | x | x | -14.9 | 5.5 | x | x
COc1cccc(C2/C(=C(\O)c3ccc4c(c3)OCCO4)C(=O)C(=O)N2Cc2cccnc2)c1 (stereo unspecified) | x | -25.1 | x | x | -29.1 | 12.3
COc1ccc(Br)cc1CNC(=O)CCc1nc(-c2ccc(C)cc2)no1 | 25.8* | -38.9 | 16.2 | 9.9 | 1.8 | 2.1
Cc1cc(C)c2cc(CN(Cc3cccs3)Cc3nnnn3CCc3ccccc3)c(=O)[nH]c2c1 | x | x | 63.2* | 10.0 | x | x
COc1cc(C(C(=O)NC2CCCCC2)N(Cc2cccs2)C(=O)Cc2c[nH]c3ccccc23)cc(OC)c1OC (stereo unspecified) | -17.4 | 4.8 | -14.3 | 4.5 | 52.4* | -0.8
Cc1cccnc1NC(=O)Nc1cccc(Cl)c1 | x | -25.3 | x | x | 3.1 | 0.9
CSc1nc(C)cc(Nc2ccc(O)c(CN3CCOCC3)c2)n1 | x | x | 5.9 | 44.1* | x | x
Cc1cc2ccccc2n2c(=O)n(CC(=O)N3CCCCC3)nc12 | x | x | -12.1 | 5.9 | x | x
Cc1n(CC(O)COc2ccc(F)cc2)c2ccccc2[n+]1C (stereo unspecified) | x | x | 4.6 | 18.8 | x | x
Cc1ccc(C)c(/C(O)=C2/C(=O)C(=O)N(Cc3ccco3)C2c2cccnc2)c1 (stereo unspecified) | x | x | 9.9 | 23.2 | x | x
Cc1c(-c2nc(-c3ccc(C(C)(C)C)cc3)no2)n(C)oc1=O | -11.3 | -68.3 | 72.5* | 7.2 | -1.3 | -3.4
CC(C)(C)n1nnnc1C(c1cccs1)N(Cc1ccccc1)Cc1ccco1 (stereo unspecified) | -10.0 | -7.1 | 13.0 | 15.1 | 3.2 | 4.0
O=C(NCC1CCCO1)C(c1ccncc1)N(Cc1cccs1)C(=O)Cn1nnc(-c2ccc(F)cc2)n1 (stereo unspecified) | -20.3 | -3.4 | -12.7 | 11.8 | -23.6 | -1.2
CCCCC(CC)CN=C(N)NC(N)=NCCCCCCN=C(N)NC(N)=NCC(CC)CCCC (stereo unspecified) | x | 90.2* | -15.2 | 71.2* | x | -1.2
SMILES | Furin inh | NR2E3 ag-1 | EP2 mod | PGE2 EP2 inh | JMJD2C inh | NR2E3 ag-2
CCS(=O)(=O)N1Cc2ccccc2CC1C(=O)NC(C)C12CC3CC(CC(C3)C1)C2 (stereo unspecified) | -18.7 | -25.5 | 62.7* | 11.1 | 25.2 | -3.2
Nc1ccc(N2CCCC2)cc1 | x | x | -94.4 | 68.3* | x | x
CC(=O)c1ccc(NC(=S)N(CCCN(C)C)Cc2ccccc2)cc1 | -20.0 | 16.1 | -10.2 | 128.2* | 0.4 | 1.4
CCCNC(=S)N(Cc1cc2c(C)cc(C)cc2[nH]c1=O)C1CCCCC1 | x | x | 60.7* | 5.5 | x | x
CN(c1ccccc1)S(=O)(=O)c1ccc(NC(=O)c2ccc(-c3ccccc3)cc2)cc1 | -10.3 | 82.3* | 2.4 | 6.2 | 19.3 | 3.0
COc1ccccc1NC(=O)c1ccc2c(c1)N(Cc1cc(C)ccc1C)C(=O)C(C)(C)O2 | x | x | 64.2* | 14.9 | x | x
CC(C)=CCc1c(O)cc2oc3c(CC=C(C)C)c(O)c(O)c(CC=C(C)C)c3c(=O)c2c1O | -31.6 | -35.3 | 13.3 | 26.2 | i | 2.0
CCSc1nc(C)nc2sc(C)c(C)c12 | -27.9 | -27.4 | 69.2* | 5.9 | 0.1 | -5.5
O=S(=O)(c1cc(F)ccc1F)N1CCN(c2ccccn2)CC1 | x | -12.5 | x | x | -7.1 | -3.1
CCOC(=O)/C=C(\C)Sc1cc(O)c2ccccc2c1O | -11.3 | 3.0 | -51.8 | 69.3* | x | x
COc1ccc2c(c1)cc(C)c1nnc(SCC(=O)N3CCOCC3)n12 | x | x | -21.1 | 4.1 | x | x
O=C(O)C1=C/C(=C(/c2ccccc2)c2cc(C(=O)O)c(O)c3ccccc23)c2ccccc2C1=O | x | x | 3.4 | 39.8*! | x | x
Cc1ccc(OCc2nnc(SCC(=O)c3ccccc3)n2-c2ccccc2)cc1 | -5.2 | 6.5 | 31.7 | 1.2 | 2.1 | 0.5
O=C(NCCNCc1c[nH]c2ccccc12)c1ccc(Cl)cc1 | x | x | -28.3 | 10.2 | x | x
COc1cc(/C=N/N=C2\CC3CCC2(C)C3(C)C)ccc1O (stereo unspecified) | -31.0 | -8.4 | -11.1 | x | 6.4 | 0.2
C/C=C/C(=O)N1c2ccccc2C(C)=CC1(C)C | 8.9 | -5.9 | 61.3*! | 8.6 | 5.0 | 2.1
Cn1c(=O)c2c(nc(SCC(=O)NC3CCCC3)n2Cc2ccc(F)cc2)n(C)c1=O | x | x | -8.3 | 13.9 | x | x
COc1cccc(NC(=O)N2CCC(c3nc4ccccc4[nH]3)CC2)c1 | x | x | -3.9 | 6.6 | x | x
CC1(C)CC1C(=O)Nc1ccc([N+](=O)[O-])cc1Br (stereo unspecified) | -3.2 | -12.3 | 25.5 | 2.7 | 10.8 | -0.9
Cc1sc2nc(CN3CCOCC3)nc(NS(=O)(=O)c3cc(Cl)ccc3Cl)c2c1C | x | -39.1 | x | x | 55.5* | 3.6
O=C(O)C1CCCN1C(=O)c1ccccc1Cl (stereo unspecified) | x | x | -9.7 | 7.5 | x | x
CC1(C)Cc2c(c(N3CCCC3)nc3sc4c(N5CCOCC5)ncnc4c23)CO1 | x | x | 72.9* | 3.9 | x | x
CCCC(c1nnnn1C(C)(C)C)N(Cc1ccccc1OC)Cc1cc2cc(C)ccc2[nH]c1=O (stereo unspecified) | x | x | 71.7* | 9.6 | x | x
CCc1ccccc1N(CC(=O)N1CCCCC1)S(C)(=O)=O | x | x | -17.9 | 9.3 | x | x
CCCC(c1nnnn1Cc1ccco1)N(Cc1cc2cc(C)ccc2[nH]c1=O)C1CCCC1 (stereo unspecified) | x | x | 68.2* | 12.0 | x | x
CCCn1c(=O)c(C(=O)Nc2ccccc2OC)c(O)c2ccccc21 | x | x | 66.7* | 14.1 | x | x

Screens deposited in PubChem BioAssay by several laboratories.
